Data from ChEMBL document CHEMBL5303300, “EUbOPEN Chemogenomics Library - Multiplex” (2023).
Values joined by “and” are separate entries in the source; they are usually repeats but may differ in a detail not shown here. Identical values can stand only once.

Assays:
Assay type in all cases: toxicity, cell-based
[1] = system: U2OS; test: Multiplex assay against U2OS; details: human, 10 µM, compound concentration 10 uM, number of replicates 2
Procedure, shortened: (§1)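 Cells stained live at seeding with Hoechst33342, BioTracker Green Microtubule Cytoskeleton Dye, MitoTracker Red and Annexin V Alexa Fluor 680 were imaged on a CQ1 microscope at 37°C and 5% CO2 after compound addition. Their classification by CellPathfinder machine-learning gating ran from Hoechst high-intensity objects versus normal cells, to healthy, pyknosed or fragmented nuclei among normal cells, to mitotic or apoptotic among pyknosed cells. Tubulin, mitochondrial-mass and membrane-permeability phenotypes are per cents of healthy-nucleus cells.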

[2] = system: HEK-293T; test: Multiplex assay against HEK293T; details: human, 10 µM, compound concentration 10 uM, number of replicates 2; procedure, shortened: as §1
[3] = system: Fibroblast; test: Multiplex assay against human fibroblast; details: 10 µM, compound concentration 10 uM, number of replicates 2; procedure, shortened: as §1

## CC(=O)O[C@H]1C(=O)[C@@]2(C)[C@H]([C@H](OC(=O)c3ccccc3)[C@]3(O)C[C@H](OC(=O)[C@H](O)[C@@H](NC(=O)c4ccccc4)c4ccccc4)C(C)=C1C3(C)C)[C@]1(OC(C)=O)CO[C@@H]1C[C@@H]2O [PACLITAXEL]
[1]; 12 h
  Population Apoptotic (%): 75% and 81% and 77%
  Population Healthy Nuclei (%): 47% and 63% and 72% and 76%
  Population Hoechst High Intensity Objects (%): 0%
  Population Membrane Permeable-Phenotype (%): 6% and 3% and 4%
  Population Mitochondria Different-Phenotype (%): 12% and 10% and 16% and 15%
  Population Mitotic Cells (%): 25% and 18% and 22%
  Population Normal (%): 100% and 99%
  Population Pyknosed Nuclei (%): 11% and 18% and 15% and 13%
  Population Tubulin-Different-Phenotype (%): 33% [middle of 4 runs]
[1]; 24 h
  Population Apoptotic (%): 72% and 57% and 74% and 78%
  Population Healthy Nuclei (%): 33% and 55% and 66% and 65%
  Population Hoechst High Intensity Objects (%): 2% and 0%
  Population Membrane Permeable-Phenotype (%): 7% and 3%
  Population Mitochondria Different-Phenotype (%): 27% [middle of 4 runs]
  Population Mitotic Cells (%): 27% and 42% and 26% and 21%
  Population Normal (%): 97% and 100% and 99%
  Population Pyknosed Nuclei (%): 26% and 25% and 20%
  Population Tubulin-Different-Phenotype (%): 21% and 19% and 36%
[1]; 48 h
  Population Apoptotic (%): 77% and 76% and 90% and 93%
  Population Healthy Nuclei (%): 33% and 30% and 56% and 60%
  Population Hoechst High Intensity Objects (%): 0%
  Population Mitochondria Different-Phenotype (%): 38% and 42% and 41%
  Population Normal (%): 100% and 99%
  Population Pyknosed Nuclei (%): 35% and 28% and 32%
  Population Tubulin-Different-Phenotype (%): 33% and 28% and 32% and 41%
[2]; 12 h
  Population Apoptotic (%): 60% and 50% and 49% and 45%
  Population Fragmented Nuclei (%): 3% and 1% and 2%
  Population Healthy Nuclei (%): 74% and 80% and 77%
  Population Hoechst High Intensity Objects (%): 6% and 9% and 5% and 7%
  Population Membrane Permeable-Phenotype (%): 0%
  Population Mitochondria Different-Phenotype (%): 48% and 39% and 43% and 50%
  Population Mitotic Cells (%): 39% and 49% and 50% and 54%
  Population Normal (%): 93% and 90% and 94% and 92%
  Population Pyknosed Nuclei (%): 22% and 17% and 20%
  Population Tubulin-Different-Phenotype (%): 52% and 56% and 58% and 57%
  Total Cell Count: 418 and 518 and 523 and 401
[2]; 24 h
  Population Apoptotic (%): 65% and 51% and 71% and 68%
  Population Fragmented Nuclei (%): 3% and 4% and 2%
  Population Healthy Nuclei (%): 81% and 82% and 77%
  Population Hoechst High Intensity Objects (%): 9% and 12% and 10% and 8%
  Population Membrane Permeable-Phenotype (%): 0%
  Population Mitochondria Different-Phenotype (%): 45% and 43% and 58%
  Population Mitotic Cells (%): 35% and 48% and 28% and 31%
  Population Normal (%): 90% and 87% and 89% and 91%
  Population Pyknosed Nuclei (%): 15% and 14% and 18%
  Population Tubulin-Different-Phenotype (%): 56% and 47%
  Total Cell Count: 442 and 490 and 384 and 517
[2]; 48 h
  Population Apoptotic (%): 71% and 81% and 64% and 73%
  Population Fragmented Nuclei (%): 3% and 2% and 4%
  Population Healthy Nuclei (%): 88% and 89% and 84% and 83%
  Population Hoechst High Intensity Objects (%): 11% and 9%
  Population Membrane Permeable-Phenotype (%): 0%
  Population Mitochondria Different-Phenotype (%): 44% and 41% and 50%
  Population Mitotic Cells (%): 28% and 18% and 35% and 26%
  Population Normal (%): 88% and 90%
  Population Pyknosed Nuclei (%): 7% and 10% and 13%
  Population Tubulin-Different-Phenotype (%): 59% and 58% and 62%
  Total Cell Count: 478 and 469 and 500 and 350
[3]; 12 h
  Population Apoptotic (%): 50% and 51% and 43% and 57%
  Population Fragmented Nuclei (%): 18% and 14% and 8% and 16%
  Population Healthy Nuclei (%): 60% and 57% and 66%
  Population Hoechst High Intensity Objects (%): 0%
  Population Membrane Permeable-Phenotype (%): 2% and 1%
  Population Mitochondria Different-Phenotype (%): 4% and 1% and 2% and 7%
  Population Mitotic Cells (%): 50% and 48% and 56% and 42%
  Population Normal (%): 100% and 99%
  Population Pyknosed Nuclei (%): 21% and 28% and 24% and 17%
  Population Tubulin-Different-Phenotype (%): 14% and 15% and 13%
[3]; 24 h
  Population Apoptotic (%): 68% and 71% and 75% and 53%
  Population Fragmented Nuclei (%): 14% and 11% and 18%
  Population Healthy Nuclei (%): 61% and 56% and 63%
  Population Hoechst High Intensity Objects (%): 0%
  Population Membrane Permeable-Phenotype (%): 0% and 2% and 1%
  Population Mitochondria Different-Phenotype (%): 4% and 10% and 7% and 8%
  Population Mitotic Cells (%): 31% and 28% and 24% and 46%
  Population Normal (%): 100% and 99%
  Population Pyknosed Nuclei (%): 23% and 28% and 25% and 19%
[3]; 48 h
  Population Apoptotic (%): 92% and 82% and 86% and 71%
  Population Fragmented Nuclei (%): 23% and 16% and 19% and 22%
  Population Healthy Nuclei (%): 60% and 62% and 63%
  Population Hoechst High Intensity Objects (%): 0%
  Population Membrane Permeable-Phenotype (%): 1% and 7% and 3%
  Population Mitochondria Different-Phenotype (%): 6% and 9% and 7%
  Population Normal (%): 100% and 99%
  Population Pyknosed Nuclei (%): 15% and 20% and 16%
  Population Tubulin-Different-Phenotype (%): 14% and 19% and 11% and 10%
